Experimental data published in ChEMBL document CHEMBL3785089, “Design and Synthesis of Irreversible Analogues of Bardoxolone Methyl for the Identification of Pharmacologically Relevant Targets and Interaction Sites” (J Med Chem, 2016).
The source made the active and inactive calls. No cut-off for these calls is given here.

What was measured:
[1] = molecular target: T1, Nuclear factor erythroid 2-related factor 2 (Rattus norvegicus) (UniProt O54968); experiment: Induction of NRF2 activation in rat H42E cells expressing ARE8L assessed as reporter transgene activity after 24 hrs by luminescence assay; assay type: cell-based
T1 sequence (whole entry): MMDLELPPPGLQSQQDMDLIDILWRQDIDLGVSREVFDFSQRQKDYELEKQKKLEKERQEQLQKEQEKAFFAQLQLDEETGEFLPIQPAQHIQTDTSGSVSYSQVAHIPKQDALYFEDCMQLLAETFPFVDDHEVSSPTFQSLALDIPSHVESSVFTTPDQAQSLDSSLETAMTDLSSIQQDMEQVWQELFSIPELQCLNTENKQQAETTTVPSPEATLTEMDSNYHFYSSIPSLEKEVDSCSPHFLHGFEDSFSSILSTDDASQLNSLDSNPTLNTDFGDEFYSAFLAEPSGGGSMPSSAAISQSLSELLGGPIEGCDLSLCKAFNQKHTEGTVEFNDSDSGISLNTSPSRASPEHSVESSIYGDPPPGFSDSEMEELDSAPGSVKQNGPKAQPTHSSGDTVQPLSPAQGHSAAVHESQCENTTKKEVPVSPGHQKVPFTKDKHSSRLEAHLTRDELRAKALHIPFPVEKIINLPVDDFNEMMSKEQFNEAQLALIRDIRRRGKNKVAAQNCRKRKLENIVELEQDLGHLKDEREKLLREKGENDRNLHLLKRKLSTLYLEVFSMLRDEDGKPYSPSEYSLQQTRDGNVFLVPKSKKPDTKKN
Procedure, shortened: (§1)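 Reporter cells (H4IIE-ARE8L) exposed 24 h to compounds at 0.5% DMSO. Cells washed in PBS, then given 150 µg/mL D-luciferin in PBS for 5 min before reading luminescence. Signal normalised to vehicle-treated cells. The concentration giving a 2-fold rise in reporter activity (CD) was taken from the concentration-response data. Mean ± S.D., n=4.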

[2] = Thiol reactivity using beta-mercaptoethanol assessed as chemical shifts at 25 degC by NMR spectroscopy
[3] = Thiol reactivity using beta-mercaptoethanol assessed as chemical shifts in presence of triethylamine at 25 degC by NMR spectroscopy
[4] = molecular target: Kelch-like ECH-associated protein 1 (Mus musculus) (UniProt Q9Z2X8); experiment: Binding affinity to recombinant mouse poly His-tagged Keap1 expressed in Escherichia coli assessed as chemical modification of Cys-257 residue incubated up to 24 hrs by LC-MS/MS analysis
Chain of Kelch-like ECH-associated protein 1 (Mus musculus) (Q9Z2X8 whole entry): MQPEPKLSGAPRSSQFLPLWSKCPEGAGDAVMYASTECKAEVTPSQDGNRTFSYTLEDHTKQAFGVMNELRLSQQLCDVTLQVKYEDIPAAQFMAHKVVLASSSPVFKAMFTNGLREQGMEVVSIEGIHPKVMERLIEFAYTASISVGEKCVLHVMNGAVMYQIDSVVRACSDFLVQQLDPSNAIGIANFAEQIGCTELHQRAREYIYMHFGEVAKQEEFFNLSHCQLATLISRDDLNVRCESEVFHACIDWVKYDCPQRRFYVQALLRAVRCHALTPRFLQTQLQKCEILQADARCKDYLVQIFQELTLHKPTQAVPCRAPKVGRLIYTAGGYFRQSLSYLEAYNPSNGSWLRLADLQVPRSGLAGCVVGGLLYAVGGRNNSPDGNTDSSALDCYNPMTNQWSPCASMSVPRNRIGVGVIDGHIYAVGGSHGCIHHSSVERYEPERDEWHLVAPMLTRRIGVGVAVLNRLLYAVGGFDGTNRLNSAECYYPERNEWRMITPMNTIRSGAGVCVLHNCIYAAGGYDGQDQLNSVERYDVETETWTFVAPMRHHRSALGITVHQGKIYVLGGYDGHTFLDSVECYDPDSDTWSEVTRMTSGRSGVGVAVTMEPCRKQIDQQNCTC
Procedure, shortened: (§2)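 Recombinant His-tagged protein (human GSTP1 or mouse Keap1) purified by nickel affinity and incubated on-bead with the stated molar excess of compound for up to 24 h, pH 8.4, 37 °C. Free cysteines capped with 55 mM iodoacetamide for 15 min, trypsin digest overnight at 37 °C, LC-MS/MS detection of adduct mass shifts on peptide y/b ions.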

[5] = molecular target: T1, Nuclear factor erythroid 2-related factor 2 (Rattus norvegicus); experiment: Stabilization of NRF2 in rat H42E cells expressing ARE8L at 0.01 to 30 nM after 1 hr by Western blot analysis; assay type: cell-based
Procedure, shortened: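 H4IIE-ARE8L cells exposed 1 h to the compound. Nrf2 protein accumulation detected by immunoblot. DMSO (0.5%) served as negative control and MG132 (10 μM) as positive control. Representative of n=3 independent experiments.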

[6] = Cytotoxicity against rat H42E cells expressing ARE8L assessed as cellular ATP level after 24 hrs by Celltiter-Glo luminescent cell viability assay; assay type: cell-based
Procedure, shortened: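 H4IIE-ARE8L rat hepatoma cells grown in DMEM with 10% FBS, glutamine, HEPES and non-essential amino acids, and exposed 24 h to compounds at 0.5% DMSO. Cellular ATP measured by CellTiter-Glo luminescence and expressed relative to vehicle. Mean ± S.D., n=4.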

[7] = molecular target: Kelch-like ECH-associated protein 1 (Mus musculus) (UniProt Q9Z2X8); experiment: Binding affinity to recombinant mouse poly His-tagged Keap1 expressed in Escherichia coli assessed as chemical modification of Cys-288 residue incubated up to 24 hrs by LC-MS/MS analysis; procedure, shortened: as §2
[8] = molecular target: Kelch-like ECH-associated protein 1 (Mus musculus) (UniProt Q9Z2X8); experiment: Binding affinity to recombinant mouse poly His-tagged Keap1 expressed in Escherichia coli assessed as chemical modification of Cys-434 residue incubated up to 24 hrs by LC-MS/MS analysis; procedure, shortened: as §2
[9] = molecular target: Kelch-like ECH-associated protein 1 (Mus musculus) (UniProt Q9Z2X8); experiment: Binding affinity to recombinant mouse poly His-tagged Keap1 expressed in Escherichia coli assessed as chemical modification of Cys-613 residue incubated up to 24 hrs by LC-MS/MS analysis; procedure, shortened: as §2
[10] = molecular target: Glutathione S-transferase P (Homo sapiens) (UniProt P09211); experiment: Binding affinity to recombinant human poly His-tagged GSTP1 expressed in Escherichia coli assessed as chemical modification at Cys-47 at 10:1 compound:protein molar ratio after 1 hr by LC-MS/MS analysis; procedure, shortened: as §2
Chain of Glutathione S-transferase P (Homo sapiens) (P09211 2-210 limits assumed): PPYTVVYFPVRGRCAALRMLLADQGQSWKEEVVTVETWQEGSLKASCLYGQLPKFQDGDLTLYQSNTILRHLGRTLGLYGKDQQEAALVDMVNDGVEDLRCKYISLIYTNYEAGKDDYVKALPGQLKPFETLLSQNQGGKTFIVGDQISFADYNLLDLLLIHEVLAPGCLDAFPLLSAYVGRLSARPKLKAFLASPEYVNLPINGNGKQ

[11] = Thiol reactivity using N-acetyl cysteine assessed as chemical shifts at 25 degC by NMR spectroscopy
[12] = molecular target: Kelch-like ECH-associated protein 1 (Mus musculus) (UniProt Q9Z2X8); experiment: Binding affinity to recombinant mouse poly His-tagged Keap1 expressed in Escherichia coli assessed as chemical modification of Cys-273 residue incubated up to 24 hrs by LC-MS/MS analysis; procedure, shortened: as §2
[13] = molecular target: Kelch-like ECH-associated protein 1 (Mus musculus) (UniProt Q9Z2X8); experiment: Binding affinity to recombinant mouse poly His-tagged Keap1 expressed in Escherichia coli assessed as chemical modification of Cys-489 residue incubated up to 24 hrs by LC-MS/MS analysis; procedure, shortened: as §2
[14] = molecular target: T1, Nuclear factor erythroid 2-related factor 2 (Rattus norvegicus); experiment: Induction of NRF2 activation in rat H42E cells expressing ARE8L assessed as increase in reporter transgene activity after 24 hrs by luminescence assay; assay type: cell-based; procedure, shortened: as §1
[15] = molecular target: Kelch-like ECH-associated protein 1 (Mus musculus) (UniProt Q9Z2X8); experiment: Binding affinity to mouse V5-tagged Keap1 expressed in HEK293T cells assessed as chemical modification of Cys-257 residue at 100 uM incubated for by LC-MS/MS analysis; assay type: cell-based; details: HEK-293T
Procedure, shortened: (§3)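 Mouse Keap1-V5 expressed ectopically in HEK293T cells; cells exposed to 100 µM compound for 1 h. Keap1-V5 immunopurified from lysates, free cysteines capped with iodoacetamide, trypsin-digested overnight at 37 °C, then LC-MS/MS. Modification frequency per cysteine from n=4 independent experiments.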

[16] = molecular target: Kelch-like ECH-associated protein 1 (Mus musculus) (UniProt Q9Z2X8); experiment: Binding affinity to mouse V5-tagged Keap1 expressed in HEK293T cells assessed as chemical modification of Cys-288 residue at 100 uM incubated for by LC-MS/MS analysis; assay type: cell-based; details: HEK-293T; procedure, shortened: as §3
[17] = molecular target: Kelch-like ECH-associated protein 1 (Mus musculus) (UniProt Q9Z2X8); experiment: Binding affinity to mouse V5-tagged Keap1 expressed in HEK293T cells assessed as chemical modification of Cys-489 residue at 100 uM incubated for by LC-MS/MS analysis; assay type: cell-based; details: HEK-293T; procedure, shortened: as §3
[18] = molecular target: Kelch-like ECH-associated protein 1 (Mus musculus) (UniProt Q9Z2X8); experiment: Binding affinity to mouse V5-tagged Keap1 expressed in HEK293T cells assessed as chemical modification of Cys-273 residue at 100 uM incubated for by LC-MS/MS analysis; assay type: cell-based; details: HEK-293T; procedure, shortened: as §3
[19] = molecular target: Kelch-like ECH-associated protein 1 (Mus musculus) (UniProt Q9Z2X8); experiment: Binding affinity to mouse V5-tagged Keap1 expressed in HEK293T cells assessed as chemical modification of Cys-434 residue at 100 uM incubated for by LC-MS/MS analysis; assay type: cell-based; details: HEK-293T; procedure, shortened: as §3
[20] = molecular target: Glutathione S-transferase P (Homo sapiens) (UniProt P09211); experiment: Binding affinity to recombinant human poly His-tagged GSTP1 expressed in Escherichia coli assessed as chemical modification at Cys-47 at 100:1 compound:protein molar ratio after 24 hrs by LC-MS/MS analysis; procedure, shortened: as §2
[21] = molecular target: Glutathione S-transferase P (Homo sapiens) (UniProt P09211); experiment: Binding affinity to recombinant human poly His-tagged GSTP1 expressed in Escherichia coli assessed as chemical modification of Cys-47 residue at 1:1 compound:protein molar ratio after 24 hrs by LC-MS/MS analysis in presence of methyl 2-cyano-3,12-dioxooleana-1,9(11)-dien-28-oate
Procedure, shortened: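 Competition format. His-tagged human GSTP1 was held on-bead at pH 8.4, 37 °C and pre-incubated 1 h with molar excesses of the competitor. The probe was then added at 1:1 molar ratio for another 24 h, with the competitor kept in the buffer. Cysteines capped with iodoacetamide, followed by tryptic digestion and LC-MS/MS of Cys-47 modification.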

In the case of `COC(=O)[C@]12CCC(C)(C)C[C@H]1[C@H]1C(=O)C=C3[C@@]4(C)CC(C#N)C(=O)C(C)(C)[C@@H]4CC[C@@]3(C)[C@]1(C)CC2` (some centres undefined), the CD [1] is reported as 0.009 µM, the Activity [2] is reported as “inactive” and the Activity [3] is reported as “inactive”.

For `COC(=O)[C@]12CCC(C)(C)C[C@H]1[C@H]1C(=O)C=C3[C@@]4(C)CCC(=O)C(C)(C)[C@@H]4CC[C@@]3(C)[C@]1(C)CC2`, the CD [1] was 1.2 µM.

With `COC(=O)[C@]12CCC(C)(C)C[C@H]1[C@H]1C(=O)C=C3[C@@]4(C)C=C(C#N)C(=O)C(C)(C)[C@@H]4CC[C@@]3(C)[C@]1(C)CC2` [BARDOXOLONE METHYL] the Activity [4] was “inactive”, the Activity [5] was “Active” and the CD [1] was 0.0005 µM. For the same compound, the IC50 [6] was 1400 nM, the Activity [7] was “inactive” and the Activity [8] was “inactive”. For the same compound, the Activity [9] was “inactive”, the Activity [10] was “Active” and the Activity [2] was 5.85 ppm. The Activity [11] was 5.81 ppm, the Activity [12] was “inactive” and the Activity [13] was “inactive”.

`COC(=O)[C@]12CCC(C)(C)C[C@H]1[C@H]1C(=O)C=C3[C@@]4(C)CC[C@H](OC(C)=O)C(C)(C)[C@@H]4CC[C@@]3(C)[C@]1(C)CC2` gave a CD [1] of 17.6 µM.

In the case of `COC(=O)[C@]12CCC(C)(C)C[C@H]1[C@H]1C(=O)C=C3[C@@]4(C)[C@H]5O[C@H]5C(=O)C(C)(C)[C@@H]4CC[C@@]3(C)[C@]1(C)CC2`, the CD [1] is reported as 15.4 µM and the Activity [14] is reported as “Dose-dependent effect”.

In the case of `COC(=O)[C@]12CCC(C)(C)C[C@H]1[C@H]1C(=O)C=C3[C@@]4(C)[C@H]5O[C@@]5(C#N)C(=O)C(C)(C)[C@@H]4CC[C@@]3(C)[C@]1(C)CC2`, the Activity [4] is reported as “Dose-dependent effect”, the CD [1] is reported as 0.002 µM and the IC50 [6] is reported as 4300 nM. The Activity [7] was “Dose-dependent effect”, the Activity [8] was “Dose-dependent effect” and the Activity [9] was “Dose-dependent effect”. For the same compound, the Activity [15] was “Active”, the Activity [16] was “Active” and the Activity [17] was “Active”. For the same compound, the Activity [18] was “Active”, the Activity [19] was “Active” and the Activity [20] was “Active”. For the same compound, the Activity [21] was “inactive”, the Activity [2] was “inactive” and the Activity [11] was “inactive”. The Activity [3] was 5.15 ppm, the Activity [12] was “Dose-dependent effect” and the Activity [13] was “Dose-dependent effect”.

For `COC(=O)[C@]12CCC(C)(C)C[C@H]1[C@H]1C(=O)C=C3[C@@]4(C)C=CC(=O)C(C)(C)[C@@H]4CC[C@@]3(C)[C@]1(C)CC2`, the CD [1] was 0.9 µM and the Activity [14] was “Dose-dependent effect”.
